Series [1] is filed under the species Homo sapiens. Nature of the series: In vitro inhibitory activity against superoxide production from human neutrophils stimulated with f-MLP. Type of series: functional. An outline of the steps:
(§1)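 Neutrophils isolated from fresh venous blood of healthy adults by dextran sedimentation and Ficoll-paque gradient. Cells diluted in Hepes–Hanks, pH 7.4, then held at 1 × 10^6 cell/mL and preincubated 20 min at 37 °C with or without compound. Cytochalasin B (1 μg/mL final) added 10 min and ferricytochrome c (106 μM final) added 4 min before f-MLP stimulation. Reaction stopped with 1 mM N-ethylmaleimide, cells spun down, superoxide read as SOD-inhibitable absorbance at 550 nm.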

Series [2] in a line: Solubility was measured by shaking with water and 1 equiv of NaOH. Type of series: physicochemical. Conditions: water with 1 equiv of NaOH; call rule not given here. An outline of the steps:
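Solubility: compound shaken with water plus 1 equiv NaOH; dissolved amount quantified by HPLC.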

The species entered for series [3] is Homo sapiens. Kind of series: In vitro inhibitory activity against superoxide production from human neutrophils stimulated with f-MLP; NE indicates no effect. Type of series: functional. In short, it runs like this: as §1
The species named for series [4] is Homo sapiens. Kind of series: In vitro inhibitory activity against superoxide production from human neutrophils stimulated with f-MLP; NE= No effect. Type of series: functional. An outline of the steps:
as §1

Series [5] can be described thus: Solubility was measured by shaking with water. Type of series: physicochemical. An outline of the steps:
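Aqueous solubility: compound shaken with water; dissolved amount quantified by HPLC.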

Series [6] is filed under the species Homo sapiens. Kind of series: In vitro inhibitory activity against superoxide production from human neutrophils stimulated with f-MLP; act.= activation of superoxide production. Type of series: functional. In short, it runs like this: as §1
For series [7], the species on record is Homo sapiens. Nature of the series: In vitro inhibitory activity against superoxide production from human neutrophils stimulated with f-MLP; No effect. Type of series: functional. In short, it runs like this:
as §1

In general, IC50 refers to the point on the concentration scale where inhibition reaches its midpoint. High values mean a need for much substance, low ones inhibition by little substance. Broadly, the solubility is the dissolved amount per volume that the medium holds. For orientation: solubility (thermodynamic) means the concentration in solution at equilibrium with solid.

Regarding `COc1ccc(-c2nc(-c3ccc4c(c3)CCC(=O)N4)cs2)cc1OC`, the IC50 in series [1] came out at 300 nM.
`CCOc1ccc(-c2nc(-c3ccccc3C(=O)O)cs2)cc1OCC`: in series [1], the IC50 is > 10000 nM. Moreover, the solubility in series [2] stood at 21 mg/mL.
`CCOc1ccc(-c2nc(-c3ccc4c(c3)CCC(=O)N4)cs2)cc1OCC`: half-maximal inhibition in series [1] (IC50) required 80 nM.
Consider `CCCCOc1ccc(-c2nc(-c3ccc4c(c3)CCC(=O)N4)cs2)cc1OC`, for which, in series [3], the IC50 result is on record as “Not Active”.
`CCCCOc1ccc(-c2nc(-c3ccc4c(c3)CCC(=O)N4)cs2)cc1OCCCC`: in series [3], the IC50 entry is given as “Not Active”.
The compound `CCOc1ccc(-c2nc(-c3ccc4c(c3)CCC(=O)N4)cs2)cc1OC` yielded an IC50 in series [1] of 600 nM.
Same read-out and setting: next, `CCOc1cc(-c2nc(-c3ccc4c(c3)CCC(=O)N4)cs2)ccc1OC`: 90 nM.
Consider `CCCOc1ccc(-c2nc(-c3ccc4c(c3)CCC(=O)N4)cs2)cc1OC`, for which the IC50 entry in series [3] was “Not Active”.
`CCOc1ccc(-c2nc(-c3cccc(C(=O)O)c3)cs2)cc1OCC` showed an IC50 in series [1] of 5 nM. In addition, the solubility in series [2] amounted to 23 mg/mL.
Consider `CCCOc1ccc(-c2nc(-c3ccc4c(c3)CCC(=O)N4)cs2)cc1OCCC`, for which the IC50 result in series [3] is listed as “Not Active”.
Consider `CCCCCCCCCCOc1ccc(-c2nc(-c3ccc4c(c3)CCC(=O)N4)cs2)cc1OCCCCCCCCCC`, for which the IC50 entry in series [4] is given as “Not Active”.
For `COc1ccc(-c2nc(-c3ccc4c(c3)CCC(=O)N4)cs2)c(OC)c1`, in series [1], inhibition was half-maximal at 3000 nM (IC50).
Regarding `COc1cc(OC)cc(-c2nc(-c3ccc4c(c3)CCC(=O)N4)cs2)c1`, the IC50 result in series [3] is reported as “Not Active”.
Regarding `c1cncc(-c2csc(-c3cccnc3)n2)c1`, 1000 nM corresponded to half-maximal inhibition in series [1] (IC50).
For `O=C1CCc2cc(-c3csc(-c4ccc5c(c4)OCCO5)n3)ccc2N1`, the IC50 result in series [3] was “Not Active”.
The same measure, in the same setting: next, `O=C1CCc2cc(-c3csc(-c4ccc(Cl)cc4)n3)ccc2N1`: “Not Active”.
In turn, `CCOc1ccc(-c2nc(-c3cc(OC(C)=O)cc(OC(C)=O)c3)cs2)cc1OCC` gave an IC50 in series [1] of 1 nM. For the same compound, the solubility (thermodynamic) in series [5] is < 0.001 mg/mL.
In the case of `Cc1ccc(-c2nc(-c3ccc4c(c3)CCC(=O)N4)cs2)cc1C`, the IC50 entry in series [3] is reported as “Not Active”.
In series [1], `CCOc1ccc(-c2nc(-c3cccc(C(=O)O)n3)cs2)cc1OCC` [TETOMILAST] registered an IC50 of 70 nM. Moreover, in series [2], the solubility worked out at 21 mg/mL.
Turning to `COc1cccc(-c2nc(-c3ccc4c(c3)CCC(=O)N4)cs2)c1OC`, the IC50 entry in series [6] is on record as “Active”.
In turn, `COc1ccc(/C=C/c2nc(-c3ccc4c(c3)CCC(=O)N4)cs2)cc1OC` gave an IC50 in series [1] of 2800 nM.
For the compound `COc1cc(-c2nc(-c3ccc4c(c3)CCC(=O)N4)cs2)ccc1S(C)(=O)=O`, the IC50 entry in series [3] is “Not Active”.
Take `CC(=O)Oc1ccc(-c2nc(-c3ccc4c(c3)CCC(=O)N4)cs2)cc1OC(C)=O`: in series [7], the IC50 result is reported as “Not Active”.
As to `O=C1CCc2cc(-c3csc(-c4ccccc4)n3)ccc2N1`, the IC50 in series [1] was > 10000 nM.
The same measure, in the same setting: next, `CCCCOc1cc(-c2nc(-c3ccc4c(c3)CCC(=O)N4)cs2)ccc1OC`: 300 nM.
On the same count and under the same terms, next, `O=C1CCc2cc(-c3csc(-c4cccnc4)n3)ccc2N1`: 1000 nM.
In series [1], `CCOc1ccc(-c2nc(-c3ccc(C(=O)O)cc3)cs2)cc1OCC` displayed an IC50 of 200 nM. The solubility in series [2] was 23 mg/mL.
For the compound `c1ccc(-c2csc(-c3cccnc3)n2)cc1`, it took 1000 nM to reach half-maximal inhibition in series [1] (IC50).
Same read-out and setting: the figure for `COc1cc(-c2nc(-c3ccc4c(c3)CCC(=O)N4)cs2)ccc1[S+](C)[O-]` (stereo not given) is 800 nM.
`CCOc1ccc(-c2nc(-c3ccc(C(=O)O)o3)cs2)cc1OCC` registered an IC50 in series [1] of 20 nM. The solubility in series [2] was 23 mg/mL.
For `COc1ccc(C(=O)c2nc(-c3ccc4c(c3)CCC(=O)N4)cs2)cc1OC`, the IC50 in series [1] was 1000 nM.
The same measure, in the same setting: next, `COc1ccc(-c2nc(-c3ccc4c(c3)CCC(=O)N4)cs2)cc1`: 9000 nM; `COc1ccc(-c2nc(-c3ccc4c(c3)CCC(=O)N4)c[nH]2)cc1OC`: > 10000 nM.
As to `COc1ccc(-c2nc(-c3ccc4c(c3)CCC(=O)N4)co2)cc1OC`, the IC50 in series [1] was > 10000 nM.
`COc1ccc(Cc2nc(-c3ccc4c(c3)CCC(=O)N4)cs2)cc1OC` showed an IC50 in series [1] of 10000 nM.
Same read-out and setting: the figure for `O=C1CCc2cc(-c3csc(-c4ccc(O)c(O)c4)n3)ccc2N1` is 1000 nM; for `COc1cc(-c2nc(-c3ccc4c(c3)CCC(=O)N4)cs2)ccc1SC` it is 400 nM; for `Nc1ccc(-c2csc(-c3cccnc3)n2)cc1` it is 3000 nM.
As to `O=C1CCc2cc(-c3csc(-c4ccc([N+](=O)[O-])cc4)n3)ccc2N1`, in series [3], the IC50 result is “Not Active”.
Regarding `CCOc1ccc(-c2nc(-c3ccc(C(=O)O)s3)cs2)cc1OCC`, the IC50 in series [1] was 80 nM. In series [2], the solubility is 23 mg/mL.
`O=C1CCc2cc(-c3csc(-c4ccc(C(=O)O)cc4)n3)ccc2N1`: the IC50 entry in series [3] is “Not Active”.
The compound `CCCOc1cc(-c2nc(-c3ccc4c(c3)CCC(=O)N4)cs2)ccc1OC` showed an IC50 in series [1] of 90 nM.
For the compound `COc1ccc(C(O)c2nc(-c3ccc4c(c3)CCC(=O)N4)cs2)cc1OC` (stereo not given), the IC50 entry in series [3] is “Not Active”.

Values taken from ChEMBL document CHEMBL1128742, “Novel thiazole derivatives as inhibitors of superoxide production by human neutrophils: synthesis and structure-activity relationships” (J Med Chem, 1995).
